Series [1] can be described thus: Inhibition of TarO in methicillin-resistant Staphylococcus aureus membranes assessed as reduction in C55-P-P-GlcNAc production using C55-P as substrate in presence of UDP-GlcNAc by LC-MS analysis.
The test system of series [2] is Staphylococcus aureus subsp. aureus COL. As to the kind of experiment: Inhibition of methicillin-resistant Staphylococcus aureus COL TarO assessed as compound concentration required for potentiation of imipenem-mediated bacterial growth inhibition by 95% after 20 hrs. The essentials:
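MRSA COL grown with compound in the presence of imipenem at 4 μg/mL. Growth read by OD600. The value is the minimum concentration that inhibits 95% of growth (sMITC95).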

The subject of series [3] is Staphylococcus aureus. As to the kind of experiment: Growth inhibition of methicillin-resistant Staphylococcus aureus COL after 20 hrs. In short, it runs like this:
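MRSA COL grown with compound alone, with no antibiotic added. Growth read by OD600. The value is the minimum concentration that inhibits 95% of growth (iMITC95).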

Series [4] can be described thus: Solubility of the compound in PBS buffer. The format is physicochemical.
Series [5] concerns Staphylococcus aureus. As to the kind of experiment: Potentiation of imipenem-induced antibacterial activity against methicillin-resistant Staphylococcus aureus COL MB 5393 infected in neutropenic balb/c mouse assessed as reduction in bacterial burden in kidney at 10 mg/kg, sc administered three times per day at 2, 5 and 8 hrs post challenge cotreated with imipenem measured 24 hrs post challenge. The format is functional, organism-based.

Series [6] has as its system Staphylococcus aureus. As to the kind of experiment: Antibacterial activity against methicillin-resistant Staphylococcus aureus COL MB 5393 infected in balb/c mouse assessed as reduction in bacterial burden in kidney at 5 mg/kg, sc administered 2 to 8 hrs post challenge measured 24 hrs post challenge. Format: functional, organism-based.
Series [7] is described as follows: Inhibition of methicillin-resistant Staphylococcus aureus COL TarO assessed as suppression of bacteriophage K-mediated cell lysis. Set-up: species or system Staphylococcus aureus subsp. aureus COL.
Series [8] in a line: Inhibition of methicillin-resistant Staphylococcus aureus COL TarO assessed as late stage targocil suppression after 20 hrs. Further details: species or system Staphylococcus aureus subsp. aureus COL.
A short description of series [9]: AUC (0 to 24 hrs) in mouse at 100 mg/kg, po. Format: ADME, organism-based. Further details: time < 24 hr, dose 100 mg/kg, route oral. As to conditions: in vivo.
The species entered for series [10] is Homo sapiens. As to the kind of experiment: Inhibition of PAF (unknown origin) at 10 uM relative to control.
The species named for series [11] is Homo sapiens. As to the kind of experiment: Inhibition of adenosine transporter (unknown origin) at 10 uM relative to control.
Series [12] deals with Mitogen-activated protein kinase 3 (Homo sapiens) (UniProt P27361). As to the kind of experiment: Inhibition of ERK1 (unknown origin) at 10 uM relative to control.
Chain of Mitogen-activated protein kinase 3 (Homo sapiens) (P27361 whole entry): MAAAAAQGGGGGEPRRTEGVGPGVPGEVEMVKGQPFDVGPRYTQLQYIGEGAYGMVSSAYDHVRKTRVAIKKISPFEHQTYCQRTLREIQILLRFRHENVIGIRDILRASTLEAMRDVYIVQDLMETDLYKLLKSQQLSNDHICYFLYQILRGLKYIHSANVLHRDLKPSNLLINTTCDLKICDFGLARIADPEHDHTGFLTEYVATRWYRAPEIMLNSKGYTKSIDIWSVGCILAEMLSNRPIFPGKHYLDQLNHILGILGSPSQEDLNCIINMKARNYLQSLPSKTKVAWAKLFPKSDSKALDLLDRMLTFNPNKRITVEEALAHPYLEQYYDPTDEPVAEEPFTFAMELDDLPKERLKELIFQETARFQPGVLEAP
The target of series [13] is Cannabinoid receptor 1 (Homo sapiens) (UniProt P21554). As to the kind of experiment: Inhibition of CB1 receptor (unknown origin) at 10 uM relative to control.
Chain of Cannabinoid receptor 1 (Homo sapiens) (P21554 whole entry): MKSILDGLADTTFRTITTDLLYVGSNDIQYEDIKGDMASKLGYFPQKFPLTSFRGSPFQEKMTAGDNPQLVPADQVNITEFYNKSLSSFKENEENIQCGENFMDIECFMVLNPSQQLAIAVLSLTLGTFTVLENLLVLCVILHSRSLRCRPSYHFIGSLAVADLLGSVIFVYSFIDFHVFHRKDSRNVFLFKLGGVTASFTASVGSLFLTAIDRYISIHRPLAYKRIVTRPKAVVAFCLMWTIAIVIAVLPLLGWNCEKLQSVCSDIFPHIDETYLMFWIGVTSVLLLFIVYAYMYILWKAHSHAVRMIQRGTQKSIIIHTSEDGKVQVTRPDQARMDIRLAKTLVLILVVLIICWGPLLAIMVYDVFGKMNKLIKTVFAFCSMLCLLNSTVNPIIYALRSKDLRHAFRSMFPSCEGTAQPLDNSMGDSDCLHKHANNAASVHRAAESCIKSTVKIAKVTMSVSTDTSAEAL
For series [14], the species on record is Homo sapiens. As to the kind of experiment: Inhibition of TBOB binding to GABA-A receptor (unknown origin) at 10 uM relative to control.
Series [15] has as its target Histamine H2 receptor (Homo sapiens) (UniProt P25021). As to the kind of experiment: Inhibition of H2 receptor (unknown origin) at 10 uM relative to control.
Series [16] in a line: AUC (0 to infinity) in rat at 1 mg/kg, iv. The format is ADME, organism-based. Further details: dose 1 mg/kg, time infinity, route intravenous. Conditions: in vivo.
The nature of series [17]: Clearance in rat at 1 mg/kg, iv. The format is ADME, organism-based. Conditions: in vivo.
Series [18] is described as follows: Volume of distribution at steady state in rat at 1 mg/kg, iv. The format is ADME, organism-based. Conditions: in vivo, read-out: Vdss.
Series [19] in a line: Terminal half life in rat at 1 mg/kg, iv. Format: ADME, organism-based. Conditions: in vivo, read-out: beta t1/2 (converted).

Converted amounts (≈) assume the structure as drawn. The source made the active and inactive calls. The calls are words filed in the database; no cut-off is given here.

Chain of Histamine H2 receptor (Homo sapiens) (P25021 whole entry): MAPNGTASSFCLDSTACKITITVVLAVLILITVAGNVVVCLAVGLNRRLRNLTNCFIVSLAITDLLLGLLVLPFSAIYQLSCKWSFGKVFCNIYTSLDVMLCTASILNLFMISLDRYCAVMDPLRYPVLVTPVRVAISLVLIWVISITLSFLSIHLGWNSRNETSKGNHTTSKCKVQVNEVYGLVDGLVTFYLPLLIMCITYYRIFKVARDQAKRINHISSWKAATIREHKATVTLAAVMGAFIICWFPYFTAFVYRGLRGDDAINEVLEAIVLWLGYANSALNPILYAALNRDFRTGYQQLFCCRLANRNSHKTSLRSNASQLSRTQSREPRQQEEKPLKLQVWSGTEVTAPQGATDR

A word on the IC50: it is the point on the concentration scale where inhibition reaches its midpoint. For the compound `O=C(O)C[C@H]1[C@@H](c2cc(F)cc(C(F)(F)F)c2)OC(=O)N1C(=O)NCc1cncc2ccccc12`, the IC50 in series [1] was more than 200 µM. For the same compound, the MITC95 was more than 200000 nM in series [2] and more than 200 µM with Staphylococcus aureus [3].

As usually defined, the solubility is how much of the substance goes into solution per volume. High values mean much dissolved substance, low ones little dissolved substance. With `C[C@H]1[C@@H](c2cc(C(F)(F)F)cc(C(F)(F)F)c2)OC(=O)N1C(=O)Cc1cccc2ccccc12`, the IC50 in series [1] was 0.125 to 0.171 µM. The results for the MITC95 (in [2]; in the series with Staphylococcus aureus [3]) were 900 nM and more than 200 µM, respectively. Further, in series [4], the solubility was less than 1 µM.

In the case of `O=C(O)[C@H]1[C@@H](c2cccc(C(F)(F)F)c2)OC(=O)N1C(=O)NCc1cncc2ccccc12`, the IC50 in [1] was more than 200 µM. Moreover, the MITC95 in [2] is more than 200000 nM; in the series on Staphylococcus aureus [3] it was more than 200 µM.

As for `O=C(NCc1cncc2cccnc12)N1C(=O)O[C@H](c2cc(C(F)(F)F)cc(C(F)(F)F)c2)[C@@H]1CO`, the half-inhibitory concentration (IC50) in series [1] was 0.142 µM. Besides, the MITC95 was 390 nM in series [2] and more than 200 µM with Staphylococcus aureus [3].

For `C[C@H]1[C@@H](c2cc(C(F)(F)F)cc(C(F)(F)F)c2)OC(=O)N1CCCc1cccc2ccccc12`, the IC50 in [1] came to 0.038 µM.

Consider `CC(=O)NC[C@H]1CN(c2ccc(N3CCOCC3)c(F)c2)C(=O)O1`, for which the outcome with Staphylococcus aureus [5] was Active.

In the case of `C[C@@H](O)[C@H]1C(=O)N2C(C(=O)O)=C(SCCNC=N)C[C@H]12`, the result with Staphylococcus aureus [6] was inactive.

In the case of `O=C(NCc1cncc2ccccc12)N1C(=O)O[C@H](c2cc(C(F)(F)F)cc(C(F)(F)F)c2)[C@@H]1CO`, the IC50 in [1] was 0.17 to 0.174 µM; in series [7] it was 1.26 µM; in series [8], 0.496 µM. Further, the MITC95 is 220 nM in series [2] and more than 200 µM in the series with Staphylococcus aureus [3].

For `COc1cc(C(F)(F)F)cc([C@H]2OC(=O)N(C(=O)NCc3cncc4ccccc34)[C@H]2CO)n1`, the IC50 in [1] is 0.08 µM. For the same compound, the results for the MITC95 (in series [2]; with Staphylococcus aureus [3]) were 360 nM and more than 200 µM, respectively.

Regarding `C[C@H]1[C@@H](c2ccccn2)OC(=O)N1C(=O)NCCc1cccc2ccccc12`, the half-maximal inhibitory concentration (IC50) in series [1] was determined as 16 µM. Moreover, the MITC95 in [2] was more than 200000 nM.

By AUC(0-t) is commonly meant exposure summed from dosing to a finite time, without extrapolation to infinity. The low end stands for less exposure, the high end for more exposure. As a reminder, the inhibition is the percentage by which the read-out fell short of the control. As to `C[C@H]1[C@@H](c2cc(C(F)(F)F)cc(C(F)(F)F)c2)OC(=O)N1C(=O)CCc1cncc2ccccc12`, in series [1], the IC50 worked out at 0.024 µM. The MITC95 is 23 nM in [2] and more than 200 µM in the series on Staphylococcus aureus [3]. Further, the exposure AUC(0-t) at 24 h in series [9] came to 1700 nM·h. Further, the inhibition (in the series filed under Homo sapiens [10]; in the series listed under Homo sapiens [11]; in series [12]; in series [13]; in the series filed under Homo sapiens [14]; in [15]) was more than 50% each time.

`C[C@H]1[C@@H](c2cc(C(F)(F)F)cc(C(F)(F)F)c2)OC(=O)N1C(=O)CCc1cccc2ccccc12`: in series [1], the IC50 was found to be 0.009 µM. Further, the results for the MITC95 (in [2]; with Staphylococcus aureus [3]) were 15 nM and more than 200 µM, respectively.

Usually AUC(0-inf) stands for total exposure, with the tail of the curve extrapolated. Read a low AUC(0-inf) as low exposure. By clearance is commonly meant the volume of plasma or blood freed of the substance per unit of time. A high value points to a high capacity for elimination. Regarding `COc1cc(C(F)(F)F)cc([C@H]2OC(=O)N(C(=O)NCc3cncc4cccnc34)[C@H]2CO)n1`, in series [1], the IC50 worked out at 0.88 µM. Moreover, the MITC95 was 900 nM in [2] and more than 200 µM in the series with Staphylococcus aureus [3]. The concentration in solution in series [4] (solubility) was 94 µM (≈ 44.9 µg/mL). Besides, the area under the curve AUC(0-inf) in series [16] worked out at 950 nM·h. In addition, the clearance in series [17] turned out to be 2.21 L/h/kg. In addition, the Vd in series [18] was 1.2 L/kg. Also, the half-life in series [19] was 28.8 min. Also, the inhibition result (in the series listed under Homo sapiens [10]; in the series filed under Homo sapiens [11]; in series [12]; in series [13]; in the series filed under Homo sapiens [14]; in series [15]) was “inactive” in each case.

As for `C[C@H]1[C@@H](c2cc(C(F)(F)F)cc(C(F)(F)F)c2)OC(=O)N1CCC(=O)N1CCOc2ccccc21`, in [1], the IC50 is more than 200 µM. The MITC95 in series [2] was more than 200000 nM.

For the compound `COc1cc(C(F)(F)F)cc([C@H]2OC(=O)N(C(=O)NCc3cncc4cccnc34)[C@H]2C)n1`, the IC50 in series [1] amounted to 0.26 µM; in [7], 0.6 µM; in [8], 0.2 µM. Moreover, the MITC95 in series [2] is 375 nM; in the series on Staphylococcus aureus [3], more than 200 µM. The compound further came in with a solubility in series [4] of 32 µM (≈ 14.8 µg/mL).

Regarding `C[C@H]1[C@@H](c2cc(C(F)(F)F)cc(C(F)(F)F)c2)OC(=O)N1C(=O)NCc1cncc2cccnc12`, the concentration for half-maximal inhibition (IC50) in series [1] amounted to 0.012 µM. In addition, the MITC95 in series [2] is 125 nM; with Staphylococcus aureus [3], more than 200 µM.

For `C[C@H]1[C@@H](c2cccc(C(F)(F)F)c2)OC(=O)N1C(=O)NCc1cncc2cccnc12`, in [1], the IC50 turned out to be 0.402 µM. Besides, the MITC95 in [2] is 970 nM; in the series with Staphylococcus aureus [3], more than 200 µM.

Turning to `O=C(NCc1cncc2ccccc12)N1C(=O)O[C@H](c2cc(F)cc(C(F)(F)F)c2)[C@@H]1CO`, in [1], the IC50 stood at 0.21 µM. In addition, the figures for the MITC95 (in series [2]; in the series with Staphylococcus aureus [3]) were 320 nM and more than 200 µM, respectively.

Turning to `C[C@H]1[C@@H](c2cc(C(F)(F)F)cc(C(F)(F)F)c2)OC(=O)N1CC(=O)Nc1cncc2ccccc12`, the IC50 in [1] was more than 200 µM. Further, the MITC95 in series [2] is more than 200000 nM.

On to `C[C@H]1[C@@H](c2cc(C(F)(F)F)ccn2)OC(=O)N1C(=O)NCc1cncc2ccccc12`, for which, in series [1], the IC50 came to 5.3 µM. The values for the MITC95 (in series [2]; in the series on Staphylococcus aureus [3]) were 6250 nM and more than 200 µM, respectively.

In the case of `C[C@H]1[C@@H](c2cc(C(F)(F)F)cc(C(F)(F)F)c2)OC(=O)N1C(=O)Cc1cncc2ccccc12`, the IC50 in series [1] came out at 2.5 µM. In addition, the MITC95 with Staphylococcus aureus [3] was more than 200 µM.

With `C[C@H]1[C@@H](c2cc(C(F)(F)F)cc(C(F)(F)F)c2)OC(=O)N1C(=O)CCCc1cccc2ccccc12`, the half-inhibitory concentration (IC50) in series [1] worked out at 0.028 µM. Also, the MITC95 in [2] is 125 nM; in the series on Staphylococcus aureus [3] it was more than 200 µM.

For the compound `O=C(NCc1cncc2ccccc12)N1C(=O)O[C@H](c2cccc(C(F)(F)F)c2)[C@@H]1CO`, the IC50 in series [1] is 0.3 µM. The MITC95 in series [2] is 650 nM; in the series on Staphylococcus aureus [3], more than 200 µM.

With `C[C@H]1[C@@H](c2cc(F)cc(C(F)(F)F)c2)OC(=O)N1C(=O)NCc1cncc2ccccc12`, in series [1], the IC50 was determined as 0.025 µM. For the same compound, the MITC95 is 125 nM in series [2] and more than 200 µM in the series with Staphylococcus aureus [3].

As to `C[C@H]1[C@@H](c2cc(C(F)(F)F)cc(C(F)(F)F)c2)OC(=O)N1C(=O)NCc1cncc2ccccc12`, the IC50 was determined as 0.029 µM in series [1], 0.094 µM in series [7] and 0.191 µM in series [8]. In addition, the MITC95 in series [2] is 31 nM; in the series with Staphylococcus aureus [3], more than 200 µM.

On to `O=C(NCc1cncc2ccccc12)N1C(=O)O[C@H](c2cc(F)cc(C(F)(F)F)c2)[C@@H]1CCO`, for which the concentration for half-maximal inhibition (IC50) in [1] amounted to 4.7 µM. For the same compound, the MITC95 was 18000 nM in series [2] and more than 200 µM with Staphylococcus aureus [3].

The values are drawn from ChEMBL document CHEMBL4049414, “Can We Make Small Molecules Lean? Optimization of a Highly Lipophilic TarO Inhibitor” (J Med Chem, 2017).
